Measurements as given in ChEMBL document CHEMBL1126014, “New conformationally restricted 99mTc N2S2 complexes as myocardial perfusion imaging agents” (J Med Chem, 1992).

Experiments:
Rattus norvegicus [1] = test: Heart by blood ratio of the radiolabeled compound (2-5 uCi) in rat 2 mins after i.v. administration; settings: in vivo, iv
Rattus norvegicus [2] = test: Biodistribution of the radiolabeled compound (2-5 uCi) in rat blood 2 mins after i.v. administration; type: ADME, organism-based; settings: in vivo, iv
Summary of the method: (§1)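 Rats given the 99mTc complex iv. At set times, blood was drawn by cardiac puncture and the animals were killed at once by cardiectomy. Organs were excised, weighed and gamma-counted. Percent dose per organ was found by comparing tissue radioactivity with suitable dilutions of the injected dose.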

[3] = Partition coefficient in buffer containing 0.1 M NaCl; type: ADME; settings: octanol/water
Summary of the method: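 Octanol/buffer partition: the 99mTc complex was shaken with 3 g 1-octanol plus 3 g 50 mM phosphate pH 7.4 containing 0.1 M NaCl. Vortexing was 3 × 1 min at room temperature, followed by 5 min centrifugation. Weighed samples from both layers were gamma-counted. Ratio = octanol counts/g over aqueous counts/g.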

Rattus norvegicus [4] = test: Biodistribution of the radiolabeled compound (2-5 uCi) in rat blood 65 mins after i.v. administration; type: ADME, organism-based; settings: in vivo, iv
Summary of the method: as §1

Rattus norvegicus [5] = test: Biodistribution of the radiolabeled compound (2-5 uCi) in rat spleen 2 mins after i.v. administration; type: ADME, organism-based; settings: in vivo, iv
Summary of the method: as §1

Rattus norvegicus [6] = test: Biodistribution of the radiolabeled compound (2-5 uCi) in rat spleen 15 mins after i.v. administration; type: ADME, organism-based; settings: in vivo, iv, 0.25 h
Summary of the method: as §1

Rattus norvegicus [7] = test: Biodistribution of the radiolabeled compound (2-5 uCi) in rat brain 65 mins after i.v. administration; type: ADME, organism-based; settings: in vivo, iv
Summary of the method: as §1

Rattus norvegicus [8] = test: Biodistribution of the radiolabeled compound (2-5 uCi) in rat brain 2 mins after i.v. administration; type: ADME, organism-based; settings: in vivo, iv
Summary of the method: as §1

Rattus norvegicus [9] = test: Biodistribution of the radiolabeled compound (2-5 uCi) in rat skin 2 mins after i.v. administration; type: ADME, organism-based, Zone of skin; settings: in vivo, iv
Summary of the method: as §1

[10] = Partition coefficient in buffer containing 0.1 M NH4PF6; type: ADME; settings: octanol/water
Summary of the method: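 The 99mTc complex was mixed with 3 g each of 1-octanol and 50 mM phosphate buffer pH 7.4 containing 0.1 M NH4PF6. Tubes were vortexed three times for 1 min at room temperature and centrifuged 5 min. Weighed samples of each layer were gamma-counted. PC = counts per gram in octanol / counts per gram in aqueous.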

Rattus norvegicus [11] = test: Biodistribution of the radiolabeled compound (2-5 uCi) in rat kidney 65 mins after i.v. administration; type: ADME, organism-based; settings: in vivo, iv
Summary of the method: as §1

Rattus norvegicus [12] = test: Biodistribution of the radiolabeled compound (2-5 uCi) in rat liver 2 mins after i.v. administration; type: ADME, organism-based; settings: in vivo, iv
Summary of the method: as §1

Rattus norvegicus [13] = test: Biodistribution of the radiolabeled compound (2-5 uCi) in rat heart 2 mins after i.v. administration; type: ADME, organism-based; settings: in vivo, iv
Summary of the method: as §1

Rattus norvegicus [14] = test: Biodistribution of the radiolabeled compound (2-5 uCi) in rat muscle 2 mins after i.v. administration; type: ADME, organism-based, Muscle tissue; settings: in vivo, iv
Summary of the method: as §1

Rattus norvegicus [15] = test: Biodistribution of the radiolabeled compound (2-5 uCi) in rat heart 15 mins after i.v. administration; type: ADME, organism-based; settings: in vivo, iv, 0.25 h
Summary of the method: as §1

Rattus norvegicus [16] = test: Biodistribution of the radiolabeled compound (2-5 uCi) in rat liver 15 mins after i.v. administration; type: ADME, organism-based; settings: in vivo, iv, 0.25 h
Summary of the method: as §1

Rattus norvegicus [17] = test: Biodistribution of the radiolabeled compound (2-5 uCi) in rat brain 15 mins after i.v. administration; type: ADME, organism-based; settings: in vivo, iv, 0.25 h
Summary of the method: as §1

Rattus norvegicus [18] = test: Biodistribution of the radiolabeled compound (2-5 uCi) in rat spleen 65 mins after i.v. administration; type: ADME, organism-based; settings: in vivo, iv
Summary of the method: as §1

Rattus norvegicus [19] = test: Heart by blood ratio of the radiolabeled compound (2-5 uCi) in rat 65 mins after i.v. administration; settings: in vivo, iv
Rattus norvegicus [20] = test: Biodistribution of the radiolabeled compound (2-5 uCi) in rat skin 15 mins after i.v. administration; type: ADME, organism-based, Zone of skin; settings: in vivo, iv, 0.25 h
Summary of the method: as §1

Rattus norvegicus [21] = test: Biodistribution of the radiolabeled compound (2-5 uCi) in rat lung 15 mins after i.v. administration; type: ADME, organism-based; settings: in vivo, iv, 0.25 h
Summary of the method: as §1

Rattus norvegicus [22] = test: Biodistribution of the radiolabeled compound (2-5 uCi) in rat heart 65 mins after i.v. administration; type: ADME, organism-based; settings: in vivo, iv
Summary of the method: as §1

Rattus norvegicus [23] = test: Biodistribution of the radiolabeled compound (2-5 uCi) in rat muscle 15 mins after i.v. administration; type: ADME, organism-based, Muscle tissue; settings: in vivo, iv, 0.25 h
Summary of the method: as §1

Rattus norvegicus [24] = test: Biodistribution of the radiolabeled compound (2-5 uCi) in rat liver 65 mins after i.v. administration; type: ADME, organism-based; settings: in vivo, iv
Summary of the method: as §1

Rattus norvegicus [25] = test: Biodistribution of the radiolabeled compound (2-5 uCi) in rat lung 65 mins after i.v. administration; type: ADME, organism-based; settings: in vivo, iv
Summary of the method: as §1

Rattus norvegicus [26] = test: Biodistribution of the radiolabeled compound (2-5 uCi) in rat skin 65 mins after i.v. administration; type: ADME, organism-based, Zone of skin; settings: in vivo, iv
Summary of the method: as §1

Rattus norvegicus [27] = test: Biodistribution of the radiolabeled compound (2-5 uCi) in rat lung 2 mins after i.v. administration; type: ADME, organism-based; settings: in vivo, iv
Summary of the method: as §1

Rattus norvegicus [28] = test: Biodistribution of the radiolabeled compound (2-5 uCi) in rat muscle 65 mins after i.v. administration; type: ADME, organism-based, Muscle tissue; settings: in vivo, iv
Summary of the method: as §1

Rattus norvegicus [29] = test: Biodistribution of the radiolabeled compound (2-5 uCi) in rat kidney 2 mins after i.v. administration; type: ADME, organism-based; settings: in vivo, iv
Summary of the method: as §1

Rattus norvegicus [30] = test: Biodistribution of the radiolabeled compound (2-5 uCi) in rat blood 15 mins after i.v. administration; type: ADME, organism-based; settings: in vivo, iv, 0.25 h
Summary of the method: as §1

Rattus norvegicus [31] = test: Heart/blood ratio of the radiolabeled compound (2-5 uCi) in rat 15 mins after i.v. administration; settings: in vivo, iv, 0.25 h
Rattus norvegicus [32] = test: Biodistribution of the radiolabeled compound (2-5 uCi) in rat kidney 15 mins after i.v. administration; type: ADME, organism-based; settings: in vivo, iv, 0.25 h
Summary of the method: as §1

SMILES | heart/blood ratio (Rattus norvegicus [1]) | Biodistribution (Rattus norvegicus [2]) [dose/organ %] | Partition coefficient [3] | Biodistribution (Rattus norvegicus [4]) [dose/organ %] | Biodistribution (Rattus norvegicus [5]) [dose/organ %] | Biodistribution (Rattus norvegicus [6]) [dose/organ %] | Biodistribution (Rattus norvegicus [7]) [dose/organ %] | Biodistribution (Rattus norvegicus [8]) [dose/organ %] | Biodistribution (Rattus norvegicus [9]) [dose/organ %] | Partition coefficient [10] | Biodistribution (Rattus norvegicus [11]) [dose/organ %] | Biodistribution (Rattus norvegicus [12]) [dose/organ %] | Biodistribution (Rattus norvegicus [13]) [dose/organ %] | Biodistribution (Rattus norvegicus [14]) [dose/organ %] | Biodistribution (Rattus norvegicus [15]) [dose/organ %] | Biodistribution (Rattus norvegicus [16]) [dose/organ %] | Biodistribution (Rattus norvegicus [17]) [dose/organ %] | Biodistribution (Rattus norvegicus [18]) [dose/organ %] | heart/blood ratio (Rattus norvegicus [19]) | Biodistribution (Rattus norvegicus [20]) [dose/organ %] | further results
CC(C)(S)CN1CCCN(CC(C)(C)S)CC1 | 1.18 | 3.57 | 1.19 | 0.77 | 0.41 | 0.26 | 0.007 | 0.04 | 7.45 | 11.5 | 4.26 | 25.92 | 0.42 | 9.08 | 0.38 | 27.48 | 0.01 | 0.22 | 4.8 | 5.16 | Biodistribution (Rattus norvegicus [21]): 0.28 dose/organ %; Biodistribution (Rattus norvegicus [22]): 0.37 dose/organ %; Biodistribution (Rattus norvegicus [23]): 6.98 dose/organ %; Biodistribution (Rattus norvegicus [24]): 15.23 dose/organ %; Biodistribution (Rattus norvegicus [25]): 0.23 dose/organ %; Biodistribution (Rattus norvegicus [26]): 6.8 dose/organ %; Biodistribution (Rattus norvegicus [27]): 0.56 dose/organ %; Biodistribution (Rattus norvegicus [28]): 8.66 dose/organ %; Biodistribution (Rattus norvegicus [29]): 19.37 dose/organ %; Biodistribution (Rattus norvegicus [30]): 1.14 dose/organ %; heart/blood ratio (Rattus norvegicus [31]): 3.33; Biodistribution (Rattus norvegicus [32]): 15.9 dose/organ %
CC(C)(S)CN1CCN(CC(C)(C)S)CC1 | 0.29 | 7.16 | 1.09 | 0.7 | 0.57 | 0.25 | 0.003 | 0.03 | 6.65 | 10.75 | 1.09 | 31.81 | 0.21 | 10.67 | 0.1 | 29.63 | 0.01 | 0.08 | 1 | 14.13 | Biodistribution (Rattus norvegicus [21]): 0.23 dose/organ %; Biodistribution (Rattus norvegicus [22]): 0.07 dose/organ %; Biodistribution (Rattus norvegicus [23]): 10.12 dose/organ %; Biodistribution (Rattus norvegicus [24]): 20.2 dose/organ %; Biodistribution (Rattus norvegicus [25]): 0.12 dose/organ %; Biodistribution (Rattus norvegicus [26]): 7.13 dose/organ %; Biodistribution (Rattus norvegicus [27]): 0.62 dose/organ %; Biodistribution (Rattus norvegicus [28]): 5.06 dose/organ %; Biodistribution (Rattus norvegicus [29]): 15.71 dose/organ %; Biodistribution (Rattus norvegicus [30]): 2 dose/organ %; heart/blood ratio (Rattus norvegicus [31]): 0.5; Biodistribution (Rattus norvegicus [32]): 9.43 dose/organ %
